Shown are actives, neighbours in structure and some others; about 2.3% of the full set was active somewhere.
TRPC6 inhibitor: mouse TRPC6 channel inhibition | Q61143 | HEK293-TRPC6, membrane potential dye, ACh-evoked depolarization; hits give low values | B-score at 10 µM | hit rate 1.1% among 310,000;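 active means B-score under library mean minus 3 SD, initial fluorescence not abnormally high, positive integrated signal ratio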;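 further: B-score derived from integrated fluorescence ratio over the kinetic read; more negative B-score means stronger inhibition of depolarization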
Target sequence (Q61143 whole entry, looked up): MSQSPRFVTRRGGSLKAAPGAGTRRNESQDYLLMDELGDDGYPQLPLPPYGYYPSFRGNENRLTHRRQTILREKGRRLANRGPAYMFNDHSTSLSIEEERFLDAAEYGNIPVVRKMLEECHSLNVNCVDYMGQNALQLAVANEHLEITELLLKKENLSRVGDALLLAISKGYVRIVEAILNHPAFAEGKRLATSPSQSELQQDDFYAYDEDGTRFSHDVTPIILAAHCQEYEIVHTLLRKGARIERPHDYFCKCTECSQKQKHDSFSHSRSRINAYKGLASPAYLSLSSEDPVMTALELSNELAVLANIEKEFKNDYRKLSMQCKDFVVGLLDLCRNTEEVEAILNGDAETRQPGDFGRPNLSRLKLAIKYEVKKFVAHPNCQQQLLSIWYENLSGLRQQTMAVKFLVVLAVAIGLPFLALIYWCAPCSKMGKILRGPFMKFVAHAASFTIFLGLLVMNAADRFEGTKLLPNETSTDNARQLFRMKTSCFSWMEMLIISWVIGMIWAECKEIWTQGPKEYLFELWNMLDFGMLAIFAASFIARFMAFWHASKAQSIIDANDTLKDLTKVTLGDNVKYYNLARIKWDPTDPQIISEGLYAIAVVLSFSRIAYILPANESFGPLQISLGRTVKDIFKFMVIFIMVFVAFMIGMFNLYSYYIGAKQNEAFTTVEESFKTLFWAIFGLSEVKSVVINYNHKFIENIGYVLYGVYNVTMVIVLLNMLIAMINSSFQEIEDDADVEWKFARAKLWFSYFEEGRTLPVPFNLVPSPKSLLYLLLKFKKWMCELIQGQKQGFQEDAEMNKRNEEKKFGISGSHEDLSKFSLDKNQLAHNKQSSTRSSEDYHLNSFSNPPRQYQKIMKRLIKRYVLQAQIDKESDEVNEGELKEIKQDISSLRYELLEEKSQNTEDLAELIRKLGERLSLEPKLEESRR
TRPC6 activator: mouse TRPC6 channel activation; hit rate 0.13% among 310,000; B-score at 10 µM; AID 2550; Q61143; HEK293-TRPC6 membrane potential dye fluorescence; hits give high values;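 active means B-score of the integrated fluorescence ratio above library mean plus 3 SD, and starting fluorescence ratio within library mean plus 5 SD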;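 further: higher score means more depolarization so channel activation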
TRPC4 potent: TRPC4 (mouse) allosteric potentiation; HEK293 TRPC4beta/mu-opioid, DAMGO EC20, Fluo-4 Ca2+ flux; hits give high values; B-score at 10 µM; hit rate 0.42% among 310,000;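 active means B-score of calcium response area above 5 SD of library B-scores, with initial fluorescence ratio within 5 SD of library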
FID counter: counter-screen for HCV NS3 helicase inhibitors: DNA intercalator displacement; DNA fluorescent intercalator displacement, fluorescence; hit rate 0.17% among 290,000; inhibition, % at 7.9 µM; in the data active means inhibition above about 37%;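 further: higher means more ethidium bromide displaced from hairpin DNA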
TRPC4 agonist: TRPC4 (mouse) channel activation. Q9QUQ5. HEK293 TRPC4beta/mu-opioid, Fluo4 calcium fluorescence; hits give high values. B-score at 10 µM. hit rate 0.49% among 310,000;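 active means B-score above 5 SD of library B-scores, and initial fluorescence ratio not above library mean plus 5 SD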;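 further: positive B-score marks a calcium rise read as TRPC4 activation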
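Technique: kinetic Fluo4 calcium fluorescence; Test system: TRPC4beta and mu-opioid receptor HEK293 stable cells; Measure: B-scored integrated calcium fluorescence ratio; Benchmarks: low control buffer alone, high control maximal DAMGO; Schedule: 45 min room-temperature Fluo4 loading, 110 s read.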
TRPC4 inh: blocks the mouse TRPC4 cation channel | Q9QUQ5 | HEK293 TRPC4beta/mu-opioid, DAMGO-evoked Fluo4 calcium flux; hits give low values | B-score at 10 µM | hit rate 0.39% among 300,000;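 active means B-score over 3 SD under the library average, no early fluorescence shift, positive overall ratio signal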
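Assay system – HEK293 line stably carrying TRPC4beta and mu-opioid receptor · Doses – single dose · Detection – Fluo4 calcium-dye fluorescence, kinetic read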
TRPC4 sel inh 2: second check of whether TRPC6 inhibitors also affect mouse TRPC4. AID 2776. HEK293 TRPC4/MOR, membrane potential dye fluorescence; channel activated by saturating DAMGO dose. shares compounds with TRPC6 inhibitor. inhibition, % at 10 µM. hit rate 42% among 920;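 active means compounds whose fluorescence signal differed from control wells by over 3 SD, either direction, in both duplicate plates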
TRPC4 spec: selectivity of TRPC6 inhibitors: effect on mouse TRPC4; HEK293 TRPC4/mu-opioid, membrane potential fluorescence; activity change, negative = inhibition, % at 10 µM; shares compounds with TRPC6 inhibitor; hit rate 61% among 920;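 active means rise or fall in signal beyond 3 SD of buffer-only wells in both replicate plates, either sign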;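 further: integrated kinetic ratio of fluorescence range over baseline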
HEK293 MPD ctr 2-1: second counter-screen for TRPC6 inhibitors: parental HEK293 cells; shares compounds with TRPC6 inhibitor; parental HEK293 membrane potential dye fluorescence; maximal acetylcholine challenge after compound addition; signal change vs control, % at 10 µM; hit rate 31% among 920; AID 2779;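 active means membrane potential signal moving either way by over 3 SD of the maximum-effect control, in both duplicate plates, meaning non-specific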
HEK293 MPD ctr-1: checks TRPC6 inhibitor effects in parental HEK293 cells. shares compounds with TRPC6 inhibitor. parental HEK293 membrane potential dye fluorescence. membrane potential signal change, % at 10 µM. hit rate 60% among 920;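 active means membrane potential signal shifting up or down by more than 3 SD of buffer-only wells, on both duplicate plates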
HEK293 MPD ctr-2: counter-screen for TRPC6 modulators: effect in parental HEK293 cells. shares compounds with TRPC6 inhibitor. membrane potential dye fluorescence. membrane potential signal change, % at 10 µM. hit rate 51% among 2,400;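 active means membrane potential signal moves up or down beyond 5 SD from buffer-only wells, on both duplicate plates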
HEK293 MPD ctr 2-2: second check of TRPC6 modulator effects in parental HEK293 cells. shares compounds with TRPC6 inhibitor. membrane potential dye fluorescence; after compound, maximal acetylcholine stimulation. inhibition, % at 10 µM. hit rate 14% among 2,400. AID 488926;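 active means membrane potential signal drops by more than 5 SD from the mean control signal, in both duplicate plates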
TRPC4/MOR mod: mouse TRPC4 off-target activity of TRPC6 modulators | hit rate 69% among 2,400 | percent change from control (negative = decrease, positive = increase), % at 10 µM | shares compounds with TRPC6 inhibitor | AID 488927 | HEK293 TRPC4/mu-opioid, membrane potential fluorescence;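 active means membrane potential signal moved up or down beyond 5 SD of buffer control wells, in both duplicate plates, actives on both sides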
TRPC4/MOR inh 2: second check of whether TRPC6 modulators also affect mouse TRPC4; shares compounds with TRPC6 inhibitor; HEK293 TRPC4/mu-opioid, membrane potential dye fluorescence; stimulated with maximal-effect DAMGO; inhibition, % at 10 µM; hit rate 55% among 2,400; AID 488928;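 active means drop in membrane potential signal beyond 5 SD of the control wells in both duplicate plates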;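 further: TRPC4 counter screen for TRPC6 hits run under conditions tuned for TRPC6 not TRPC4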
TRPC6 inh conf: confirmation of mouse TRPC6 inhibitors; hit rate 43% among 3,300; inhibition, % at 10 µM; HEK293-TRPC6, membrane potential dye, ACh-evoked depolarization; shares compounds with TRPC6 inhibitor;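 active means fluorescence ratio falls more than 5 SD below the full-stimulation control mean, in both duplicate runs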;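 further: integrated fluorescence ratio of peak minus minimum over baseline after agonist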
TRPC6 act confirm: mouse TRPC6 activator confirmation. activation, % at 10 µM. shares compounds with TRPC6 inhibitor. hit rate 11% among 2,800. HEK293-TRPC6 membrane potential dye fluorescence, FDSS;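 active means ratio signal rise beyond 5 SD above unstimulated control wells' mean, seen in both duplicate runs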
Of the large screens only hits and unclear results are named; the others gave an inactive call (follow-up assays come after a bar, where shown).

CCCCCCCCCC(=O)N[C@H](CN1CCOCC1)[C@H](O)c1ccccc1	none (no result: FID counter)
COc1ccc(NC(=O)CSc2nc3ccccc3c(=O)n2CCCN2CCC(C)CC2)c(OC)c1	TRPC6 inhibitor -9.24 | TRPC4 sel inh 2 22.5% | TRPC4 spec inactive | HEK293 MPD ctr 2-1 inactive | HEK293 MPD ctr-1 5.8% | TRPC6 inh conf 56.7% | TRPC6 act confirm inactive
O=C(NC1CC2CCCC(C1)N2Cc1ccccc1)c1ccc([N+](=O)[O-])cc1 (configuration not stated)	none
Cc1cc(NC(=O)Nc2cccc(Cl)c2)n(-c2ccccc2)n1	none
CCOc1ccc(NC(=O)CN(C)C(=O)c2cc([N+](=O)[O-])ccc2N2CCOCC2)cc1OCC	none (no result: FID counter)
COc1ccc(C2=CSC3=NCCN23)cc1OC	none
CC(=O)Oc1c(/C=C(\C#N)C(N)=O)[nH]c2ccccc12	TRPC6 activator 27 | HEK293 MPD ctr-2 657.0% | HEK293 MPD ctr 2-2 inactive | TRPC4/MOR mod 169.5% | TRPC4/MOR inh 2 inactive | TRPC6 inh conf inactive | TRPC6 act confirm 170.0%
COc1nc(Nc2nc3ccccc3c(=O)[nH]2)nc2ccc(C)cc12	none
CC(C)NC(=O)CCc1nc2cccnc2n1-c1ccccc1	TRPC6 inhibitor -5.86 | HEK293 MPD ctr-2 inactive | HEK293 MPD ctr 2-2 inactive | TRPC4/MOR mod inactive | TRPC4/MOR inh 2 inactive | TRPC6 inh conf inactive | TRPC6 act confirm inactive
COc1ccc(CCNCc2ccc(OCc3ccc(Cl)nc3)c(OC)c2)cc1OC	TRPC6 inhibitor -6.05 | HEK293 MPD ctr-2 inactive | HEK293 MPD ctr 2-2 inactive | TRPC4/MOR mod inactive | TRPC4/MOR inh 2 72.5% | TRPC6 inh conf 44.5% | TRPC6 act confirm inactive
COc1cc(/C=C2/SC(=S)N(Cc3ccccc3)C2=O)ccc1OCC(=O)O	none
Cc1ccc(N2C(=O)CC(N3CCN(C4CCc5ccccc5C4)CC3)C2=O)cc1 (configuration not stated)	none
COc1ccc2c(c1)S/C(=C\C(=O)c1ccncc1)N2C	TRPC6 inhibitor -5.9 | HEK293 MPD ctr-2 100% | HEK293 MPD ctr 2-2 inactive | TRPC4/MOR mod -67% | TRPC4/MOR inh 2 34% | TRPC6 inh conf inactive | TRPC6 act confirm inactive
O=C(Nc1cccc2ccccc12)/C(=C/c1ccc([N+](=O)[O-])cc1)NC(=O)c1ccccc1	TRPC6 inhibitor -6.03 | HEK293 MPD ctr-2 inactive | HEK293 MPD ctr 2-2 inactive | TRPC4/MOR mod inactive | TRPC4/MOR inh 2 71.0% | TRPC6 inh conf 58.5% | TRPC6 act confirm inactive
N#Cc1ccc(C(=O)NCC2CCCCC2)cc1	none
CCNc1nc(CN2CCCCC2)nc2scc(-c3ccccc3)c12	TRPC6 inhibitor -5.83 | HEK293 MPD ctr-2 inactive | HEK293 MPD ctr 2-2 inactive | TRPC4/MOR mod inactive | TRPC4/MOR inh 2 39.0% | TRPC6 inh conf inactive | TRPC6 act confirm inactive
CCN1CCN(CCNC(=O)C2CCN(Cc3nc(-c4ccc(Cl)cc4)oc3C)CC2)CC1	none
Cn1ccnc1C1CCCCN1Cc1nc(Cc2cccc(C(F)(F)F)c2)no1 (configuration not stated)	TRPC6 inhibitor -5.3 | HEK293 MPD ctr-2 136% | HEK293 MPD ctr 2-2 inactive | TRPC4/MOR mod 32% | TRPC4/MOR inh 2 27% | TRPC6 inh conf inactive
CCC1C(=O)NCCN1C(=O)c1ccc2nc(Cc3cccc(Cl)c3)oc2c1 (configuration not stated)	none
COc1cc(NC(=O)CC2NCCNC2=O)cc(OC)c1 (configuration not stated)	TRPC6 inhibitor -6.14 | HEK293 MPD ctr-2 inactive | HEK293 MPD ctr 2-2 inactive | TRPC4/MOR mod inactive | TRPC4/MOR inh 2 inactive | TRPC6 inh conf inactive | TRPC6 act confirm inactive
Cc1cc(OCC(=O)O/N=C(\N)Cc2cccs2)ccc1Br	TRPC6 inhibitor -9.8 | TRPC4 sel inh 2 inactive | TRPC4 spec inactive | HEK293 MPD ctr 2-1 inactive | HEK293 MPD ctr-1 inactive | TRPC6 inh conf inactive | TRPC6 act confirm inactive
COc1ccc(-c2c[n+]3c(n2-c2ccccc2)SCC3)cc1	TRPC6 inhibitor -8.24 | TRPC4 sel inh 2 inactive | TRPC4 spec -11.6% | HEK293 MPD ctr 2-1 -12.0% | HEK293 MPD ctr-1 -172.5% | TRPC6 inh conf 62.9% | TRPC6 act confirm inactive
Cc1ccc(-n2ncc(C(=O)N3CCN(C(=O)c4ccco4)CC3)c2-n2cccc2)cc1	TRPC6 inhibitor -5.3 | HEK293 MPD ctr-2 inactive | HEK293 MPD ctr 2-2 inactive | TRPC4/MOR mod 9.0% | TRPC4/MOR inh 2 inactive | TRPC6 inh conf 59%
CCn1ncc(C2=NOC(C(=O)Nc3cnn(C45CC6CC(CC(C6)C4)C5)c3)C2)c1C (configuration not stated)	TRPC6 activator 19 | HEK293 MPD ctr-2 inactive | HEK293 MPD ctr 2-2 inactive | TRPC4/MOR mod inactive | TRPC4/MOR inh 2 inactive | TRPC6 act confirm 126%
CN(CCN1CCOCC1)Cc1nc(-c2ccccc2)no1	none

Bioassay records (PubChem BioAssay)
